Results on 1 compound are retold here after ChEMBL document CHEMBL3758117, “Discovery of indeno[1,2-b]quinoxaline derivatives as potential anticancer agents” (Eur J Med Chem, 2016).

SMILES strings stand for the structures. Calls of active or inactive are those of the source. The rule behind the calls is not given here.

Assay [1] can be described thus: Induction of apoptosis in human HuH7 cells assessed as upregulation of Bad expression at 1 to 10 uM after 24 hrs by Western blot analysis. The format is functional, cell-based. The conditions noted are these: Huh-7. Background: Immunoblotting shows a protein as a band on a membrane.
Assay [2] deals with Huh-7. Briefly: Induction of apoptosis in human HuH7 cells assessed as downregulation of PARP expression at 1 to 10 uM after 24 hrs by Western blot analysis. The format is functional, cell-based. In short, it runs like this:
(§1)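 Huh-7 cells were treated with DMSO or compound at 1, 5 and 10 μM for 24 h. Cells were lysed in NP-40 buffer with protease and phosphatase inhibitors, and protein was measured by Bradford. Lysate protein was resolved by SDS-PAGE and transferred to PVDF. Membranes were blocked in 5% milk, probed with primary antibodies for 2 h and secondary antibodies for 30 min, and detected by ECL, with β-actin as loading control.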

The target of assay [3] is RAC-alpha serine/threonine-protein kinase (Homo sapiens) (UniProt P31749). Kind of assay: Inhibition of AKT1 phosphorylation in human HuH7 cells at 1 to 10 uM after 24 hrs by immunoblot analysis. The format is cell-based. The conditions noted are these: Huh-7. In short, it runs like this: as §1
Sequence of RAC-alpha serine/threonine-protein kinase (Homo sapiens) (P31749 whole entry): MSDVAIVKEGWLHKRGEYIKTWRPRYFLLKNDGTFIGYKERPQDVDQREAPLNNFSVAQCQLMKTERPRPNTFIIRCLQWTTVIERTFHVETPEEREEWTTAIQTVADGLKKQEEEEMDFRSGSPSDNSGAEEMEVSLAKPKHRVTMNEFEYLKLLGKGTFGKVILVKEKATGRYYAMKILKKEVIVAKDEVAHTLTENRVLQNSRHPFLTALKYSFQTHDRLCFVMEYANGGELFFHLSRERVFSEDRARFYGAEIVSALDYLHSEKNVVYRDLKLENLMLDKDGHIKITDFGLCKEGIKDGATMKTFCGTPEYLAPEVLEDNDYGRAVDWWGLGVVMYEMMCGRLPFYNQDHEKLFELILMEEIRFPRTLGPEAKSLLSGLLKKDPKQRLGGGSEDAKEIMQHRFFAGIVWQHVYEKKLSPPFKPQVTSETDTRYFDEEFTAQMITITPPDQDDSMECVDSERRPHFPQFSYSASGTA
Another assay deals with Escherichia coli. Briefly: Binding affinity to Escherichia coli negative supercoiled pBR322 DNA at 10 uM after 12 hrs by ethidium bromide staining based agarose gel electrophoresis. In short, it runs like this: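 Negatively supercoiled pBR322 (400 ng) in TE buffer pH 8.0 was incubated with compound at 10 μM for 12 h at room temperature. Loading buffer with sarkosyl was added. Samples were run on 1% agarose at 6 V/cm for 2.5 h in TAE pH 8.5, stained with ethidium bromide and photographed under UV.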

For a further assay, the system named is MDA-MB-231. Kind of assay: Antiproliferative activity against human MDA-MB-231 cells after 72 hrs by XTT assay. The format is functional, cell-based. Conditions: MDA-MB-231, 72 h. In short, it runs like this: (§2)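 Cells kept as monolayers in DMEM with 10% FBS, penicillin, streptomycin and amphotericin at 37°C, 5% CO2. Seeded at 5 x 10³ cells/well and exposed to compound for 72 h in medium with 10% FBS. XTT plus electron-coupling reagent added, 4 h at 37°C, absorbance read at 492 nm. Percent of control growth uses mean absorbance (n = 3). The 50% value is taken from the linear portion of the curve.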

The nature of assay [4]: Antiproliferative activity against human H1299 cells after 72 hrs by XTT assay. It counts as functional, cell-based. Conditions: NCI-H1299, 72 h. In short, it runs like this: as §2
(In general: Formazan colour is commonly taken as a measure of viable cells.)

A short description of assay [5]: Antiproliferative activity against human PC3 cells after 72 hrs by XTT assay. The format is functional, cell-based. Conditions: PC-3, 72 h. In short, it runs like this:
as §2

Assay [6] in a line: Antiproliferative activity against human HuH7 cells after 72 hrs by XTT assay. The format is functional, cell-based. Conditions: Huh-7, 72 h. In short, it runs like this: as §2
The test system of assay [7] is MRC5. Kind of assay: Antiproliferative activity against human MRC5 cells after 72 hrs by XTT assay. The format is cell-based. The conditions noted are these: MRC5, 72 h. In short, it runs like this: as §2
For assay [8], the system named is MRC5. Kind of assay: Selectivity index, ratio of IC50 for human MRC5 cells to IC50 for human MDA-MB-231 cells. It counts as functional.
Assay [9] deals with MRC5. Briefly: Selectivity index, ratio of IC50 for human MRC5 cells to IC50 for human PC3 cells. The format is functional.
Assay [10] has as its target T1, DNA topoisomerase 1 (Homo sapiens) (UniProt P11387).
T1 sequence (whole entry): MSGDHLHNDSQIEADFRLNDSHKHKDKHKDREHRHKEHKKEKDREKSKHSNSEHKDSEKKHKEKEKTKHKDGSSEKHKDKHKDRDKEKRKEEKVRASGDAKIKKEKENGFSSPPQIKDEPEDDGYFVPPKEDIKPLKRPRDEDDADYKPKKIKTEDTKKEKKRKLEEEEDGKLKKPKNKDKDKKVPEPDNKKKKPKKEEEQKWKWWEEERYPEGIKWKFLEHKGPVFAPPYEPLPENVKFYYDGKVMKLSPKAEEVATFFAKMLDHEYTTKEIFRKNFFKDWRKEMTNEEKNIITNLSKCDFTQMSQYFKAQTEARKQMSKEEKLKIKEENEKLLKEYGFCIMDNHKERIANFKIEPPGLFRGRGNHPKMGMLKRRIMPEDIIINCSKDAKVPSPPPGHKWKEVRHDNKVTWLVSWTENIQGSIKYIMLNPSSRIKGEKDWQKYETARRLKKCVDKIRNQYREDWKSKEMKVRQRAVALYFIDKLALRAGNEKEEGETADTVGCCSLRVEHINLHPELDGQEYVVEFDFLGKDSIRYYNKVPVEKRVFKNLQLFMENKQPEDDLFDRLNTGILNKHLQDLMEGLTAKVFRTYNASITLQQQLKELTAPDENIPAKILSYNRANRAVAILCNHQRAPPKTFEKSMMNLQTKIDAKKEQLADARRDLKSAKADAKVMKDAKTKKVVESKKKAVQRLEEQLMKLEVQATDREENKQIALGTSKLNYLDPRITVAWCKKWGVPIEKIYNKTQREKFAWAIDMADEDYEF
Briefly: Inhibition of human DNA topoisomerase 1-mediated relaxation of supercoiled pBR322 DNA at 100 uM after 30 mins by ethidium bromide staining based agarose gel electrophoresis. In short, it runs like this:
(§3)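 Human topo I or topo II (2 units) was reacted with 0.2 μg supercoiled pBR322 in 20 μl Tris-HCl pH 7.5 containing KCl, DTT, EDTA, MgCl2 and BSA, with DMSO held at 0.5%, for 30 min at 37°C. The reaction was stopped with SDS. Samples were run on 1% agarose in Tris-acetate/EDTA at 1.5 V/cm for 2-3 h and stained with ethidium bromide. Relaxation was quantified by densitometry of the supercoiled band area.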

For assay [11], the target named is T1, DNA topoisomerase 1 (Homo sapiens). Kind of assay: Inhibition of human DNA topoisomerase 1-mediated relaxation of supercoiled pBR322 DNA at 10 uM after 30 mins by ethidium bromide staining based agarose gel electrophoresis. In short, it runs like this:
as §3

Assay [12] in a line: Cell cycle arrest in human HuH7 cells assessed as accumulation at subG1 phase at 1 uM for 24 hrs by propidium iodide staining based flow cytometry (reference value: 1.3 +/- 0.7%). It counts as functional. The conditions noted are these: Huh-7. For orientation: Flow cytometry measures light scatter and fluorescence of single cells or particles in a stream.
A short description of assay [13]: Cell cycle arrest in human HuH7 cells assessed as accumulation at sub G1 phase at 5 uM for 24 hrs by propidium iodide staining based flow cytometry (reference value: 1.3 +/- 0.7%). The format is functional. The conditions noted are these: Huh-7.
Assay [14] is described as follows: Cell cycle arrest in human HuH7 cells assessed as accumulation at S phase at 1 uM for 24 hrs by propidium iodide staining based flow cytometry (reference value: 11.4 +/- 2.4%). The format is functional. Conditions: Huh-7.
Assay [15] can be described thus: Cell cycle arrest in human HuH7 cells assessed as accumulation at S phase at 5 uM for 24 hrs by propidium iodide staining based flow cytometry (reference value: 11.4 +/- 2.4%). The format is functional. The conditions noted are these: Huh-7.
Assay [16] can be described thus: Cell cycle arrest in human HuH7 cells assessed as accumulation at S phase at 10 uM for 24 hrs by propidium iodide staining based flow cytometry (reference value: 11.4 +/- 2.4%). The format is functional. The conditions noted are these: Huh-7.
Assay [17] has as its system Huh-7. Briefly: Induction of apoptosis in human HuH7 cells assessed as cell shrinkage at 5 uM after 24 hrs by light microscopy. It counts as functional, cell-based.
A short description of assay [18]: Downregulation of cyclin B1 expression in human HuH7 cells at 1 to 10 uM after 24 hrs by immunoblot analysis. The format is functional, cell-based. The conditions noted are these: Huh-7. In short, it runs like this: as §1
Assay [19] in a line: Downregulation of cyclin D1 expression in human HuH7 cells at 1 to 10 uM after 24 hrs by immunoblot analysis. The conditions noted are these: Huh-7. It counts as functional, cell-based. In short, it runs like this:
as §1

Assay [20] is described as follows: Induction of apoptosis in human HuH7 cells assessed as upregulation of activated caspase 3 at 1 to 10 uM after 24 hrs by Western blot analysis. It counts as functional, cell-based. The conditions noted are these: Huh-7. In short, it runs like this: as §1
A short description of assay [21]: Induction of apoptosis in human HuH7 cells assessed as upregulation of activated caspase 7 at 1 to 10 uM after 24 hrs by Western blot analysis. The format is functional, cell-based. Conditions: Huh-7. In short, it runs like this: as §1

For `CN(C)CCCNC(=O)c1cccc2nc3c(nc12)-c1ccccc1/C3=N\OCCCN(C)C.Cl`, the Activity entry was “Dose-dependent effect” in [1]; “Dose-dependent effect” with Huh-7 [2]; 3.8% in assay [12]; 11.5% in [13]; 21.6% in assay [14]; 30.5% in assay [15]. The Activity in assay [16] was 38.4%; in assay [20], “Dose-dependent effect”; in [21], “Dose-dependent effect”. Besides, the inhibition entry in assay [3] and in [11] was “Active” throughout. In addition, the outcome (in the assay with Escherichia coli; with Huh-7 [17]; in assay [18]; in assay [19]) was Active. For the same compound, the IC50 – broadly, the midpoint of a concentration-inhibition curve – stood at 870 nM in the assay with MDA-MB-231; 5780 nM in [4]; 820 nM in assay [5]; 640 nM in assay [6]; 31500 nM in the assay on MRC5 [7]. Also, the “Ratio IC50” value is recorded as 36.22 with MRC5 [8] and 38.43 with MRC5 [9]. Moreover, in assay [10], the “topoisomerase 1 inhibition (active/inactive)” value is “Active”.
